Test results from ChEMBL document CHEMBL3272181, “Design of substrate-site-directed irreversible inhibitors of adenosine 5'-phosphate aminohydrolase. Effect of substrate substituents on affinity for the substrate site” (J Med Chem, 1976).

How the values were obtained:
[1] = Retardation factor, Rf of the compound in 5:2:3 1-butanol-acetic acid-water by paper chromatographic analysis; type: physicochemical; settings: buffer
[2] = Retardation factor, Rf of the compound in 1:1 2-propanol-0.25 M triethylammonium bicarbonate by paper chromatographic analysis; type: physicochemical
[3] = species: Oryctolagus cuniculus; assay: Activity at rabbit muscle AMP aminohydrolase after 24 hrs by Lineweaver-Burk plot analysis relative to AMP; type: tissue-based; settings: Muscle tissue
[4] = Linear competitive inhibition of rabbit muscle AMP aminohydrolase using AMP as substrate at 21 to 42 uM by Lineweaver-Burk plot analysis; type: tissue-based, Oryctolagus cuniculus, Muscle tissue
Method in brief: (§1)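 Rabbit-muscle AMP aminohydrolase (Grade IV), diluted into 1 M KCl before use. Assayed at 22° in 0.01 M citrate buffer pH 6.5 with 25 mM KCl, following the fall in absorbance at 265 nm (Δε 8400, except 8-bromo-AMP). Initial velocities were linear and proportional to enzyme. At least four substrate and two inhibitor levels were used; parameters came from Lineweaver-Burk plots.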

[5] = Stability of the compound assessed as pancreatic protease type 1 (unknown origin)-mediated amide linkage cleavage at pH 7.6 after 24 hrs by paper electrophoretic analysis; type: ADME; settings: buffer, pH 7.6, 24 h
Method in brief: (§2)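 Compounds were incubated at 37° for 24 h in 0.05 M Tris pH 7.6 (2 ml) with one of: acylase 20 mg; pancreatic protease I 20 mg; fungal II 20 mg; papaya III 10 mg; bacterial IV 200 mg; VI 30 mg; VII 30 or 15 mg; X 5 mg; or hog-intestine peptidase 20 mg. Amide cleavage was checked by paper electrophoresis (pH 7.6, 4 kV, 30 min).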

[6] = Stability of the compound assessed as fungal protease type 2-mediated amide linkage cleavage at pH 7.6 after 24 hrs by paper electrophoretic analysis; type: ADME; settings: fungi, buffer, pH 7.6, 24 h; method in brief: as §2
[7] = Stability of the compound assessed as papaya protease type 3-mediated amide linkage cleavage at pH 7.6 after 24 hrs by paper electrophoretic analysis; type: ADME; settings: carica papaya, buffer, pH 7.6, 24 h; method in brief: as §2
[8] = Stability of the compound assessed as bacterial protease type 4-mediated amide linkage cleavage at pH 7.6 after 24 hrs by paper electrophoretic analysis; type: ADME; settings: bacteria, buffer, pH 7.6, 24 h; method in brief: as §2
[9] = Stability of the compound assessed as bacterial protease type 6-mediated amide linkage cleavage at pH 7.6 after 24 hrs by paper electrophoretic analysis; type: ADME; settings: bacteria, buffer, pH 7.6, 24 h; method in brief: as §2
[10] = Stability of the compound assessed as bacterial protease type 7-mediated amide linkage cleavage at pH 7.6 after 24 hrs by paper electrophoretic analysis; type: ADME; settings: bacteria, buffer, pH 7.6, 24 h; method in brief: as §2
[11] = Stability of the compound assessed as bacterial protease type 8-mediated amide linkage cleavage at pH 7.6 after 24 hrs by paper electrophoretic analysis; type: ADME; settings: bacteria, buffer, pH 7.6, 24 h
[12] = Stability of the compound assessed as bacterial protease type 10-mediated amide linkage cleavage at pH 7.6 after 24 hrs by paper electrophoretic analysis; type: ADME; settings: bacteria, buffer, pH 7.6, 24 h; method in brief: as §2
[13] = Stability of the compound assessed as acylase (unknown origin)-mediated amide linkage cleavage at pH 7.6 after 24 hrs by paper electrophoretic analysis; type: ADME; settings: buffer, pH 7.6, 24 h; method in brief: as §2
[14] = Stability of the compound assessed as hog intestinal peptidase-mediated amide linkage cleavage at pH 7.6 after 24 hrs by paper electrophoretic analysis; type: ADME, Sus scrofa; settings: pig, isolated protein, pH 7.6, 24 h; method in brief: as §2
[15] = Linear competitive inhibition of rabbit muscle AMP aminohydrolase using AMP as substrate at 27 to 54 uM by Lineweaver-Burk plot analysis; type: tissue-based, Oryctolagus cuniculus, Muscle tissue; method in brief: as §1
[16] = species: Oryctolagus cuniculus; assay: Activity at rabbit muscle AMP aminohydrolase by Lineweaver-Burk plot analysis; type: tissue-based; settings: Muscle tissue; method in brief: as §1
[17] = Retardation factor, Rf of the compound in 4:1:5 1-butanol-acetic acid-water by paper chromatographic analysis; type: physicochemical; settings: buffer
[18] = Retardation factor, Rf of the compound in 7:3 1-propanol-water by paper chromatographic analysis; type: physicochemical; settings: buffer
[19] = Linear competitive inhibition of rabbit muscle AMP aminohydrolase using AMP as substrate at 49 to 99 uM by Lineweaver-Burk plot analysis; type: tissue-based, Oryctolagus cuniculus, Muscle tissue; method in brief: as §1
[20] = Linear competitive inhibition of rabbit muscle AMP aminohydrolase using AMP as substrate at 26 to 52 uM by Lineweaver-Burk plot analysis; type: tissue-based, Oryctolagus cuniculus, Muscle tissue; method in brief: as §1
[21] = Linear competitive inhibition of rabbit muscle AMP aminohydrolase using AMP as substrate at 11 to 23 uM by Lineweaver-Burk plot analysis; type: tissue-based, Oryctolagus cuniculus, Muscle tissue; method in brief: as §1
[22] = Retardation factor, Rf of the compound in 7:1:2 2-propanol-concentrated ammonia-water by paper chromatographic analysis; type: physicochemical; settings: buffer
[23] = Retardation factor, Rf of the compound in 7:3 95% ethanol-1M ammonium acetate at pH 7.5 by paper chromatographic analysis; type: physicochemical
[24] = Linear competitive inhibition of rabbit muscle AMP aminohydrolase using AMP as substrate at 49 to 148 uM by Lineweaver-Burk plot analysis; type: tissue-based, Oryctolagus cuniculus, Muscle tissue; method in brief: as §1
[25] = species: Oryctolagus cuniculus; assay: Activity at rabbit muscle AMP aminohydrolase after 48 hrs by Lineweaver-Burk plot analysis relative to AMP; type: tissue-based; settings: Muscle tissue
[26] = Non-linear competitive inhibition of rabbit muscle AMP aminohydrolase using AMP as substrate at 23 uM by Lineweaver-Burk plot analysis; type: tissue-based, Oryctolagus cuniculus, Muscle tissue; method in brief: as §1
[27] = Non-linear competitive inhibition of rabbit muscle AMP aminohydrolase using AMP as substrate at 46 uM by Lineweaver-Burk plot analysis; type: tissue-based, Oryctolagus cuniculus, Muscle tissue; method in brief: as §1
[28] = Linear competitive inhibition of rabbit muscle AMP aminohydrolase using AMP as substrate at 12 to 24 uM by Lineweaver-Burk plot analysis; type: tissue-based, Oryctolagus cuniculus, Muscle tissue; method in brief: as §1
[29] = Linear competitive inhibition of rabbit muscle AMP aminohydrolase using AMP as substrate at 14 to 28 uM by Lineweaver-Burk plot analysis; type: tissue-based, Oryctolagus cuniculus, Muscle tissue; method in brief: as §1
[30] = Linear noncompetitive inhibition of rabbit muscle AMP aminohydrolase using AMP as substrate at 19 to 38 uM by Lineweaver-Burk plot analysis; type: tissue-based, Oryctolagus cuniculus, Muscle tissue; method in brief: as §1
[31] = Linear competitive inhibition of rabbit muscle AMP aminohydrolase using AMP as substrate at 11 to 22 uM by Lineweaver-Burk plot analysis; type: tissue-based, Oryctolagus cuniculus, Muscle tissue; method in brief: as §1
[32] = Linear competitive inhibition of rabbit muscle AMP aminohydrolase using AMP as substrate at 64 to 128 uM by Lineweaver-Burk plot analysis; type: tissue-based, Oryctolagus cuniculus, Muscle tissue; method in brief: as §1
[33] = Stability of the compound in Tris buffer at pH 8.5 at 22 degC; type: physicochemical

Structure (SMILES): CCC(=O)NCC(C[C@H]1O[C@@H](n2cnc3c(N)ncnc32)[C@H](O)[C@@H]1O)P(=O)(O)O (stereo partly drawn)
- Rf [1]: 0.39
- Rf [2]: 0.83
- Activity [3]: 0%
- Ki [4]: 17 µM
- Stability [5]: Stable
- Stability [6]: Stable
- Stability [7]: Stable
- Stability [8]: Stable
- Stability [9]: Stable
- Stability [10]: Stable
- Stability [11]: Stable
- Stability [12]: Stable
- Stability [13]: Stable
- Stability [14]: Stable

Structure (SMILES): COC(=O)NCC(C[C@H]1O[C@@H](n2cnc3c(N)ncnc32)[C@H](O)[C@@H]1O)P(=O)(O)O (stereo partly drawn)
- Rf [1]: 0.33
- Rf [2]: 0.75
- Activity [3]: 0%
- Ki [15]: 19 µM

Structure (SMILES): CC(=O)O[C@@H]1[C@H](OC(C)=O)[C@@H](COP(=O)(O)O)O[C@H]1n1cnc2c(N)ncnc21
- Km [16]: 670 µM
- Rf [1]: 0.56
- Rf [17]: 0.34
- Rf [18]: 0.41
- Activity [3]: 0.07%
- Ki [19]: 105 µM

Structure (SMILES): CC(=O)NCC(C[C@H]1O[C@@H](n2cnc3c(N)ncnc32)[C@H](O)[C@@H]1O)P(=O)(O)O (stereo partly drawn)
- Km [16]: 80 µM
- Rf [1]: 0.29
- Rf [2]: 0.73
- Activity [3]: 0.61%
- Ki [20]: 20 µM
- Stability [5]: Stable
- Stability [6]: Stable
- Stability [7]: Stable
- Stability [8]: Stable
- Stability [9]: Stable
- Stability [10]: Stable
- Stability [11]: Stable
- Stability [12]: Stable
- Stability [13]: Stable
- Stability [14]: Stable

Structure (SMILES): NCC(C[C@H]1O[C@@H](n2cnc3c(N)ncnc32)[C@H](O)[C@@H]1O)P(=O)(O)O (stereo partly drawn)
- Km [16]: 140 µM
- Rf [1]: 0.21
- Rf [2]: 0.49
- Activity [3]: 0.65%

Structure (SMILES): CC(=O)NC[C@H](OP(=O)(O)O)[C@H]1O[C@@H](n2cnc3c(N)ncnc32)[C@H](O)[C@@H]1O
- Activity [3]: > 0%
- Ki [21]: 18 µM

Structure (SMILES): CC1(C)O[C@@H]2[C@H](O1)[C@@H](COP(=O)(O)O)O[C@H]2n1cnc2c(N)ncnc21
- Km [16]: 130 µM
- Rf [1]: 0.59
- Rf [22]: 0.34
- Rf [17]: 0.4
- Rf [23]: 0.3
- Activity [3]: 0.5%
- Ki [24]: 260 µM

Structure (SMILES): CC(=O)NC[C@@H](OP(=O)(O)O)[C@H]1O[C@@H](n2cnc3c(N)ncnc32)[C@H](O)[C@@H]1O
- Activity [25]: > 0%
- Ki [26]: 47 µM
- Ki [27]: 30 µM

Structure (SMILES): CCCOC(=O)NCC(C[C@H]1O[C@@H](n2cnc3c(N)ncnc32)[C@H](O)[C@@H]1O)P(=O)(O)O (stereo partly drawn)
- Rf [1]: 0.55
- Rf [2]: 0.81
- Activity [3]: 0%
- Ki [28]: 14 µM

Structure (SMILES): Nc1ncnc2c1ncn2[C@@H]1O[C@H](COP(=O)(O)O)[C@@H](O)[C@H]1O
- Km [16]: 600 µM
- Vmax [16]: 294 µmol/min
- Activity [3]: 100%

Structure (SMILES): CC(=O)OC(C[C@H]1O[C@@H](n2cnc3c(N)ncnc32)[C@@H]2OC(C)(C)O[C@@H]21)P(=O)(O)O (stereo partly drawn)
- Rf [1]: 0.65
- Rf [17]: 0.5
- Rf [23]: 0.39
- Rf [18]: 0.49

Structure (SMILES): CCC(=O)NC[C@H](OP(=O)(O)O)[C@H]1O[C@@H](n2cnc3c(N)ncnc32)[C@H](O)[C@@H]1O
- Ki [29]: 42 µM

Structure (SMILES): CCC(=O)NC[C@@H](OP(=O)(O)O)[C@H]1O[C@@H](n2cnc3c(N)ncnc32)[C@H](O)[C@@H]1O
- Activity [25]: 0%
- Ki [30]: 205 µM

Structure (SMILES): CCOC(=O)NCC(C[C@H]1O[C@@H](n2cnc3c(N)ncnc32)[C@H](O)[C@@H]1O)P(=O)(O)O (stereo partly drawn)
- Rf [1]: 0.41
- Rf [2]: 0.78
- Activity [3]: 0%
- Ki [31]: 16 µM

Structure (SMILES): N#CC(C[C@H]1O[C@@H](n2cnc3c(N)ncnc32)[C@H](O)[C@@H]1O)P(=O)(O)O (stereo partly drawn)
- Rf [1]: 0.27
- Rf [2]: 0.71

Structure (SMILES): CC(=O)OC(C[C@H]1O[C@@H](n2cnc3c(N)ncnc32)[C@H](O)[C@@H]1O)P(=O)(O)O (stereo partly drawn)
- Km [16]: 120 µM
- Rf [1]: 0.31
- Rf [17]: 0.18
- Rf [23]: 0.17
- Rf [18]: 0.27
- Activity [3]: 7.8%
- Ki [32]: 330 µM
- Stability [33]: 16 h
